DDE Tn6 FP inh: disrupts Tn6 cyclic peptide binding to fibrin D-Dimer-E complex | 0.21% of 370,000 active | Fibrin DD(E) TRITC-Tn6 fluorescence polarization displacement | P02675 | inhibition, % at 8.3 µM;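 active = inhibition above a per-campaign cutoff: mean of compounds within control limits plus 3 SD, cut at about 15% in these data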
Target sequence (P02675 whole entry, looked up): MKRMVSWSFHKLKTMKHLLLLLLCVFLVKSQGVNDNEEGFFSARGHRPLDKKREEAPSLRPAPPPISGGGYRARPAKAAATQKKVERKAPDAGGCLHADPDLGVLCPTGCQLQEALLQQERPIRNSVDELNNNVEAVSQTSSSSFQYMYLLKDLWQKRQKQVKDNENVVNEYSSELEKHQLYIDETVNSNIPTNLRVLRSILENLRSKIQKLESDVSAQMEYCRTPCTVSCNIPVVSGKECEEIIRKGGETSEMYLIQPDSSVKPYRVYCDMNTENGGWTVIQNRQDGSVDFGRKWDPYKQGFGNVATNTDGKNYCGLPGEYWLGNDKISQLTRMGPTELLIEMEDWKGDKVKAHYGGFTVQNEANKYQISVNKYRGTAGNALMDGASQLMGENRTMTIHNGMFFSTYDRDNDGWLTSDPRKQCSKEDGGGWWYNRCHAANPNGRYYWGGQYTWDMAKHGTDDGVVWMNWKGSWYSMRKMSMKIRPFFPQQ
SKN-1 block: blocks SKN-1 activity in C. elegans; C. elegans VP596 Pgst-4::GFP/RFP ratio, acrylamide-induced, 24 h; inhibition, % at 21.8 µM; 0.49% of 360,000 active;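 active = interference check ratio from 0.5 to 1.5 plus GFP to RFP signal ratio inhibition reaching or exceeding a fixed threshold, cut at about 30% in these data, passing the limit was not always enough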
DDE Tn7 FP inh: inhibitors of Tn7 peptide binding to human fibrin DD(E). P02675. FP displacement of FITC-Tn7 peptide from fibrin DD(E); 0% = median of compound wells per plate. inhibition, % at 8.3 µM. 0.13% of 370,000 active;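 active = inhibition above the mean of compounds falling within the control limits plus 3 SD of them, cut at about 14% in these data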
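System: human fibrin DD(E); quantity: Fibrin-DD(E) at 2 µM final; also added: fluorescent Tn7 probe at 0.1 µM; compound dosing: single nominal test concentration of 8.3 µM per compound; schedule: 10 min preincubation, 3 h with tracer, room temperature; detection: fluorescence polarization of the labelled Tn7 tracer; repeats: one replicate per compound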
MT1-MMP act inh: blocks activation of human MT1-MMP. P50281. HT1080 RFP-PRO-GFP cells, GFP/RFP ratio fluorescence, overnight; percent of plate control window, DMSO zero. GFP/RFP ratio change, % at 20 µM. 0.061% of 360,000 active;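 active = GFP/RFP ratio change of at least 30% with cell ATP level not reduced by more than half and red fluorescence within 50% of control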
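Material – HT1080 RFP-PRO-GFP cells · Control set – DMSO wells and RFP-L50D-GFP cells · Incubation – overnight cell settling, then overnight compound exposure, 37 °C, 5% CO2 · Compound dosing – single-point 20 µM compound, 1% DMSO · Read-out – GFP/RFP fluorescence ratio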
MT1-MMP act val: blocks activation of human MT1-MMP in validation testing; shares compounds with MT1-MMP act inh; HT1080 RFP-PRO-GFP cells, GFP and RFP fluorescence ratio, overnight; inhibition, % at 20 µM; 10% of 200 active; AID 652235;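 active = inhibition of at least 50% in the primary cell screen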
DDE Tn6 FP ctr: DD(E)-Tn6 binding inhibition, counter-screen; shares compounds with DDE Tn6 FP inh; Fibrin DD(E), TRITC-Tn6 fluorescence polarization displacement; 0% = median of compound wells, not DMSO; inhibition, % at 8.3 µM; 2% of 680 active;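 active = inhibition above the mean of test compounds lying between the control limits plus 3 SD of those, cut at about 14% in these data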
Tn6 DDE conf: confirmation of inhibitors of Tn6 binding to human fibrin DD(E); shares compounds with DDE Tn6 FP inh; FP displacement of TRITC-Tn6 peptide from DD(E); 0% = per-plate median of test wells; inhibition, % at 8.3 µM; 10% of 680 active; AID 720631;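 active = inhibition above the mean of compounds lying within the control limits plus 3 SD, cut at about 16% in these data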
Large screens that a line does not name were inactive (follow-up assays come after a bar, where shown). In the library only some 0.84% were active in any assay of this set; here they are far more common.

O=C(C(=O)N1CCN(S(=O)(=O)c2ccccc2)CC1)c1cccc(C(F)(F)F)c1	none (no result: SKN-1 block, MT1-MMP act inh)
O=C(COC(=O)C1=COCCO1)NCc1ccc(Cl)cc1	none
CCOC(=O)c1sc2nc3n(c(=O)c2c1C)CCCCC3	none
COc1cc(OC)cc(C(=O)N(CN2CCCC2=O)c2ccccc2OC)c1	DDE Tn6 FP inh 16 | DDE Tn6 FP ctr inactive | Tn6 DDE conf inactive
O=C1c2ccccc2C(=O)c2c(O)c(O)cc(O)c21	DDE Tn6 FP inh 65, MT1-MMP act inh 47 | MT1-MMP act val inactive | DDE Tn6 FP ctr inactive | Tn6 DDE conf 88
Cc1cc2ccccc2n1CCNC(=O)C1CCCCC1	DDE Tn6 FP inh 39, MT1-MMP act inh 38 | MT1-MMP act val inactive | DDE Tn6 FP ctr inactive | Tn6 DDE conf inactive
COC(=O)[C@H](CC(C)C)N(CCCc1cn(Cc2ccccc2)nn1)S(=O)(=O)c1ccccc1Br	none (no result: SKN-1 block, MT1-MMP act inh)
CCn1c(=O)c(=O)[nH]c2cc(C(=O)NC3CCCc4ccccc43)ccc21 (stereo not given)	DDE Tn6 FP inh 18, MT1-MMP act inh 31 | MT1-MMP act val inactive | DDE Tn6 FP ctr inactive | Tn6 DDE conf inactive
COCCCNC(=O)C[C@H]1C[C@@]2(C(=O)OC)C(=C[C@H](C3CCCC3)O[C@@H]2C)N(Cc2ccco2)C1=O	none (no result: SKN-1 block, MT1-MMP act inh)
CC1(C)Cc2c(c(-c3ccco3)nc3sc4c(NCCO)ncnc4c23)CO1	none
Fc1cccc2sc(N3CCCC3)nc12	none
COC(=O)[C@]12C[C@H](CC(=O)N3CCN(C(=O)c4ccco4)CC3)C(=O)N(CCc3ccc(OC)c(OC)c3)C1=C[C@H](C(C)(C)C)O[C@@H]2C	none (no result: SKN-1 block, MT1-MMP act inh)
COc1ccccc1N=Nc1nc(-c2ccccc2)c(-c2ccccc2)[nH]1	DDE Tn6 FP inh 21, SKN-1 block 36, MT1-MMP act inh 31 | MT1-MMP act val inactive | DDE Tn6 FP ctr inactive | Tn6 DDE conf inactive
CCn1c(=O)c(=O)[nH]c2cc(C(=O)NC3CC3)ccc21	none
O=C(Nc1ccc(S(=O)(=O)Nc2ncccn2)cc1)C1CC(=O)N(c2ccc(Cl)cc2)C1 (stereo not given)	DDE Tn6 FP inh 17 | DDE Tn6 FP ctr inactive | Tn6 DDE conf inactive
CC(C=NN=C1C(=O)Nc2ccccc21)=Cc1ccccc1	none (no result: SKN-1 block, MT1-MMP act inh)
Oc1ccc(C[C@H]2CNC(=S)N2CC2CCCN2C[C@H](Cc2ccc(O)cc2)N2C[C@H](Cc3ccc(O)cc3)N(CC3CCCCCC3)C2=S)cc1 (stereo not given in full)	DDE Tn6 FP inh 31 | DDE Tn6 FP ctr inactive | Tn6 DDE conf inactive
Cc1ccc(S(=O)(=O)CCC(=O)OCCOc2cccc(Br)c2)cc1	DDE Tn6 FP inh 15 | DDE Tn6 FP ctr inactive | Tn6 DDE conf inactive
Cc1ccc(C2CC(=O)Oc3cc(O)ccc32)cc1 (stereo not given)	DDE Tn6 FP inh 34, SKN-1 block 35, MT1-MMP act inh 38 | MT1-MMP act val inactive | DDE Tn6 FP ctr inactive | Tn6 DDE conf inactive
COc1cc(NS(=O)(=O)c2ccc(NC(=S)NC(=O)/C=C/c3ccc(F)cc3)cc2)ncn1	DDE Tn6 FP inh 19 | DDE Tn6 FP ctr inactive | Tn6 DDE conf inactive
Cc1ccc(S(=O)(=O)N2CCN(S(=O)(=O)c3ccccc3Br)CC2)cc1	none
N#Cc1ncn(C2OC(CO)C(O)C2O)c1N (stereo not given)	none
Cc1ccccc1-c1nc(-c2cccnc2)no1	none
CCn1c(C)c(C2=CCN(S(=O)(=O)c3ccc(C)cc3)CC2)c2ccccc21	DDE Tn6 FP inh 25, MT1-MMP act inh 31 | MT1-MMP act val inactive | DDE Tn6 FP ctr inactive | Tn6 DDE conf inactive
Cc1cc2cc(CNC(=S)Nc3ccc(OC(F)F)cc3)ccc2n1C	DDE Tn6 FP inh 20, SKN-1 block 46, MT1-MMP act inh 47 | MT1-MMP act val inactive | DDE Tn6 FP ctr inactive | Tn6 DDE conf inactive
O=S(=O)(O)c1cc(Cl)cc(N=Nc2ccc(O)cc2O)c1O	DDE Tn6 FP inh 23, MT1-MMP act inh 62 | MT1-MMP act val inactive | DDE Tn6 FP ctr inactive | Tn6 DDE conf 30
COc1ccc(C(=O)NCc2ccc3c(c2)cc(C)n3C)cc1	DDE Tn6 FP inh 19, SKN-1 block 44, MT1-MMP act inh 31 | MT1-MMP act val inactive | DDE Tn6 FP ctr inactive | Tn6 DDE conf inactive

Bioassay records as filed in PubChem BioAssay.
